ChEMBL document CHEMBL4402582, “Garcinoic Acid Is a Natural and Selective Agonist of Pregnane X Receptor” (J Med Chem, 2020)
The source made the active and inactive calls. No cut-off for these calls is given here.

What was measured:
[1] = target: T1, Nuclear receptor subfamily 1 group I member 2 (Homo sapiens, UniProt O75469); assay: Agonist activity at PXR in human HepaRG cells assessed as reversion of PXR binding at 10 uM incubated for 24 hrs by immunoblot analysis; format: cell-based
T1 sequence (O75469 whole entry): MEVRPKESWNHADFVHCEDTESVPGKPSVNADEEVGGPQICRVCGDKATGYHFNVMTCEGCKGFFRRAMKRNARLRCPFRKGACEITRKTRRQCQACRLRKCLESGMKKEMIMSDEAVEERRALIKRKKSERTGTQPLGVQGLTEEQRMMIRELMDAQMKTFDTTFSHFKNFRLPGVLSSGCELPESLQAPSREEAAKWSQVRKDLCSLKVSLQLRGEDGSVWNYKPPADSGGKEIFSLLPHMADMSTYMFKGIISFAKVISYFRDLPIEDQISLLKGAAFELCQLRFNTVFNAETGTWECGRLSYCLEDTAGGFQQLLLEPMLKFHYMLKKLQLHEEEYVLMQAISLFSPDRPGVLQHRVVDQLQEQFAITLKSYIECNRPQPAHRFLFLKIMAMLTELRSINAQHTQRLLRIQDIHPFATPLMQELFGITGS

[2] = target: T1, Nuclear receptor subfamily 1 group I member 2; assay: Binding affinity to His-tagged PXR-LBD (unknown origin) expressed in Escherichia coli BL21 Gold by ITC analysis
Outline: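 ITC at 37 °C in 25 mM HEPES pH 7.5, 150 mM NaCl, 8% v/v DMSO final. His-tagged PXR-LBD (tag not removed, gel-filtration purified) at 3 μM in cell; ligand at 60 μM in syringe, injected in 10 μL aliquots.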

[3] = Toxicity in C57BL/6 mouse assessed as effect on gross appearance at <=25 mg dosed as oral gavage as single bolus and measured after 24 hrs relative to control; format: organism-based; conditions: in vivo
Outline: (§1)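 Male C57BL/6 mice, 6–7 weeks old, three per group. Single oral gavage bolus of 5, 10, 25, 50 or 100 mg in olive oil vehicle. Observed at 24 h for mortality, gross appearance and behavior, then post-mortem examination of liver and main organs.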

Mus musculus [4] = assay: Induction of PXR protein expression in C57BL/6 mouse liver at 5 to 25 mg dosed as oral gavage as single bolus and measured after 24 hrs relative to control; format: functional, organism-based
Outline: (§2)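 Male C57BL/6 mice, 6–7 weeks old, three per group. Single oral gavage bolus of 5, 10 or 25 mg in olive oil vehicle; vehicle-only controls. Killed at 24 h. Tissue PXR mRNA measured; PXR, CYP3A11 and MDR1 protein measured by immunoblot.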

[5] = Toxicity in C57BL/6 mouse assessed as induction of organ damage at <=25 mg dosed as oral gavage as single bolus and measured after 24 hrs relative to control; format: organism-based; conditions: in vivo; outline: as §1
[6] = Toxicity in C57BL/6 mouse assessed as induction of liver damage at <=25 mg dosed as oral gavage as single bolus and measured after 24 hrs relative to control; format: organism-based; conditions: in vivo; outline: as §1
[7] = target: T1, Nuclear receptor subfamily 1 group I member 2; assay: Agonist activity at PXR in human HepaRG cells assessed as reversion of PXR antagonist sulforaphane-induced suppression of PXR expression at 10 uM incubated for 24 hrs by immunoblot analysis; format: cell-based
Mus musculus [8] = assay: Induction of PXR protein expression in C57BL/6 mouse hepatic parenchyma assessed as induction of localization of PXR protein at hepatocytes around lobular midzonal area at 25 mg dosed as oral gavage as single bolus and measured after 24 hrs by IHC analysis relative to control; format: functional, organism-based
Outline: (§3)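 Male C57BL/6 mice, 6–7 weeks old, three per group. Single oral gavage bolus (5–25 mg) in olive oil; vehicle controls; killed at 24 h. Liver and gut formalin-fixed, paraffin-embedded; 4 μm sections stained with H&E. PXR IHC with polyclonal antibody at 1:200 on an automated stainer with polymer detection.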

[9] = target: T1, Nuclear receptor subfamily 1 group I member 2; assay: Agonist activity at PXR in human HepG2 cells transfected with PXR siRNA assessed as induction of CYP3A4 expression at 10 to 50 uM incubated for 24 hrs; format: cell-based; conditions: hepg2, 24 h
Outline: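 HepG2 cells reverse-transfected with PXR siRNA using lipofectamine RNAiMAX; after 24 h silencing, treated with compound for a further 24 h. PXR and CYP3A4 transcription responses measured.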

Mus musculus [10] = assay: Induction of PXR-dependent CYP3A11 protein expression in C57BL/6 mouse liver at 5 to 25 mg dosed as oral gavage as single bolus and measured after 24 hrs relative to control; format: functional, organism-based; outline: as §2
[11] = Toxicity in C57BL/6 mouse assessed as mortality at 100 mg dosed as oral gavage as single bolus and measured after 24 hrs relative to control; format: organism-based; conditions: in vivo, read-out: Activity
Outline: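 Male C57BL/6 wild-type mice aged 6–7 weeks, 3 per group. Single bolus by oral gavage in an olive-oil vehicle, with vehicle-only controls and dose groups of 5, 10, 25, 50 and 100 mg. Animals were checked 24 h after dosing by gross appearance and behaviour, then killed, and liver and main organs were examined post-mortem.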

[12] = target: T1, Nuclear receptor subfamily 1 group I member 2; assay: Agonist activity at His-tagged PXR-LBD/SRC-1p (unknown origin) expressed in Escherichia coli BL21(DE3) at 10 uM by coactivator recruitment based Alpha-screen assay
[13] = target: T1, Nuclear receptor subfamily 1 group I member 2; assay: Agonist activity at PXR in human HepaRG cells assessed as increase in PXR protein expression at 1 to 25 uM incubated for 24 hrs by immunoblot analysis; format: cell-based
Mus musculus [14] = assay: Induction of PXR protein expression in C57BL/6 mouse intestine assessed as induction of localization of PXR protein at villous epithelium at 5 to 25 mg dosed as oral gavage as single bolus and measured after 24 hrs by IHC analysis relative to control; format: functional, organism-based; outline: as §3
HepG2 = assay: Effect on alpha-tocopherol level in human HepG2 cells at 25 uM; format: functional, cell-based
[15] = target: T1, Nuclear receptor subfamily 1 group I member 2; assay: Agonist activity at PXR in human HT29-MTX cells assessed as increase in PXR protein expression at 1 to 25 uM incubated for 24 hrs by immunoblot analysis; format: cell-based
[16] = target: T1, Nuclear receptor subfamily 1 group I member 2; assay: Agonist activity at PXR in human HepaRG cells assessed as increase in CYP3A4 protein expression at 1 to 25 uM incubated for 24 hrs by immunoblot analysis; format: cell-based
Mus musculus [17] = assay: Induction of PXR mRNA expression in C57BL/6 mouse intestine at 5 to 25 mg dosed as oral gavage as single bolus and measured after 24 hrs relative to control; format: functional, organism-based; outline: as §2
Mus musculus [18] = assay: Induction of PXR protein expression in C57BL/6 mouse intestine assessed as induction of localization of PXR protein at glandular epithelium of crypts at base of mucosa epithelium at 5 to 25 mg dosed as oral gavage as single bolus and measured after 24 hrs by IHC analysis relative to control; format: functional, organism-based; outline: as §3
[19] = target: T1, Nuclear receptor subfamily 1 group I member 2; assay: Agonist activity at PXR in human HepG2 cells assessed as increase in CYP3A4 protein expression at 1 to 25 uM incubated for 24 hrs by immunoblot analysis; format: cell-based; conditions: hepg2, 24 h
Outline: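 HepG2 cells, passages 2–10, treated 24 h with 1 and 25 μM. Lysates sonicated on ice; 20 μg protein run on 10–12% SDS-PAGE and immunoblotted with anti-PXR or anti-CYP3A4. Bands normalized to housekeeping protein and expressed relative to control (=1).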

[20] = target: T1, Nuclear receptor subfamily 1 group I member 2; assay: Agonist activity at PXR in human HepG2 cells assessed as stimulation of CYP450-mediated alpha-tocopherol metabolites production at 25 uM; format: cell-based; conditions: hepg2, 25 µM

C/C(=C\CC/C(C)=C/CC[C@]1(C)CCc2cc(O)cc(C)c2O1)CC/C=C(\C)C(=O)O
Activity [1]: Active | Kd [2]: 0.33 µM | Activity [3]: Non-Toxic | Activity (Mus musculus [4]): Dose-dependent effect | Activity [5]: Non-Toxic | Activity [6]: Non-Toxic | Activity [7]: Active | Activity (Mus musculus [8]): Active | Activity [9]: Not Active | Activity (Mus musculus [10]): Active | mortality at 24 h [11]: 100% | Activity [12]: Active | Activity [13]: Active | Activity (Mus musculus [14]): Active | Activity (HepG2): inactive | Activity [15]: Active | Activity [16]: Active | Activity (Mus musculus [17]): Dose-dependent effect | Activity (Mus musculus [18]): Active | Activity [19]: Dose-dependent effect | Activity [20]: Active
